# According to ChEMBL document CHEMBL4007470, “Discovery of a 2'-fluoro-2'-C-methyl C-nucleotide HCV polymerase inhibitor and a phosphoramidate prodrug with favorable properties” (Bioorg Med Chem Lett, 2017):
# pEC50, pIC50: −log10 of the molar value.
# Columns and labels:
# [1] = system: Hepatitis C virus; assay: Antiviral activity against HCV genotype 1b infected in human HuH7 cells by luciferase reporter gene assay; type: functional, cell-based, Hepacivirus hominis; conditions: Hepatitis C virus, genotype 1b, Huh-7
# How it was run: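 Luciferase-reporter genotype 1b subgenomic replicon in Huh-7 cells; EC50 is concentration giving 50% inhibition. Values are averages of at least three repeats.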
# [2] = system: Hepatitis C virus; assay: Antiviral activity against HCV genotype 1a infected in human HuH7 cells by luciferase reporter gene assay; type: functional, cell-based, Hepacivirus hominis, subtype 1a; conditions: Hepatitis C virus, subtype 1a, Huh-7
# [3] = system: Hepatitis C virus; assay: Antiviral activity against HCV genotype 4a infected in human HuH7 cells by luciferase reporter gene assay; type: functional, cell-based, Hepacivirus hominis; conditions: Hepatitis C virus, genotype 4a, Huh-7
# [4] = Half life in human plasma at 2 uM by LC-MS/MS analysis; type: ADME, cell-free
# How it was run: (§1)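 Compound at 2 μM incubated in plasma at 37 °C for up to 4 h. Aliquots quenched with 9 volumes of acetonitrile containing internal standard, then centrifuged. Supernatant analysed by LC-MS/MS.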
# [5] = Half life in hamster plasma at 2 uM by LC-MS/MS analysis; type: ADME, cell-free; conditions: cricetinae; how it was run: as §1
# [6] = Half life in human intestinal S9 fractions at 2 uM by LC-MS/MS analysis; type: ADME, Intestine
# How it was run: (§2)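 Compound at 2 μM incubated with S9 fractions at 37 °C for 90 min with NADPH and UDPGA. Quenched with aqueous acetonitrile/methanol containing internal standard and analysed by LC-MS/MS. Half-life from an exponential fit assuming first-order kinetics. Hepatic extraction predicted from half-life using the well-stirred model.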
# [7] = Half life in hamster intestinal S9 fractions at 2 uM by LC-MS/MS analysis; type: ADME, Intestine; conditions: cricetinae, intestinal S9 fractions
# [8] = Hepatic extraction in human liver S9 fractions at 2 uM by LC-MS/MS analysis; type: ADME; conditions: liver S9 fractions, read-out: ERH; how it was run: as §2
# [9] = Hepatic extraction in hamster liver S9 fractions at 2 uM by LC-MS/MS analysis; type: ADME; conditions: cricetinae, liver S9 fractions; read-out: ERH; how it was run: as §2
# [10] = Inhibition of HCV genotype 1b wild-type NS5B RNA dependent RNA polymerase; parameters: species or system Hepatitis C virus subtype 1b
# [11] = system: RNA-directed RNA polymerase (Hepacivirus hominis), O39930 [UNDEFINED MUTATION]; assay: Inhibition of HCV genotype 1b wild-type NS5B RNA dependent RNA polymerase S282T mutant relative to control; conditions: Hepatitis C virus subtype 1b
Structure (SMILES),pEC50 [1],pEC50 [2],pEC50 [3],other results
CC[C@@H](C)OC(=O)C1(NP(=O)(OC[C@H]2O[C@@H](c3cnc4c(N)ncnn34)[C@](C)(F)[C@@H]2O)Oc2ccccc2)CCC1 (stereo partly drawn),< 4.06,5.19,6.46,
CC[C@@H](C)OC(=O)C(C)(C)NP(=O)(OC[C@H]1O[C@@H](c2cnc3c(N)ncnn23)[C@](C)(F)[C@@H]1O)Oc1ccccc1 (stereo partly drawn),< 4.06,4.54,5.96,
CC[C@H](C)OC(=O)C1(NP(=O)(OC[C@H]2O[C@@H](c3cnc4c(N)ncnn34)[C@](C)(F)[C@@H]2O)Oc2ccccc2)CCC1 (stereo partly drawn),4.79,4.73,5.68,
COCCOC(=O)C1(NP(=O)(OC[C@H]2O[C@@H](c3cnc4c(N)ncnn34)[C@](C)(F)[C@@H]2O)Oc2ccccc2)CCC1 (stereo partly drawn),5.21,5.47,5.82,
CCOC(=O)C[C@H](NP(=O)(OC[C@H]1O[C@@H](c2cnc3c(N)ncnn23)[C@](C)(F)[C@@H]1O)Oc1ccccc1)C(=O)OCC (stereo partly drawn),5.07,5.48,5.64,
CC(C)OC(=O)C1(NP(=O)(OC[C@H]2O[C@@H](c3cnc4c(N)ncnn34)[C@](C)(F)[C@@H]2O)Oc2ccccc2)CCCCC1 (stereo partly drawn),4.08,4.17,,
CC[C@H](C)OC(=O)[C@H](C)NP(=O)(OC[C@H]1O[C@@H](c2cnc3c(N)ncnn23)[C@](C)(F)[C@@H]1O)Oc1ccccc1 (stereo partly drawn),6.17,6.09,6.34,
COCCOC(=O)C(C)(C)NP(=O)(OC[C@H]1O[C@@H](c2cnc3c(N)ncnn23)[C@](C)(F)[C@@H]1O)Oc1ccccc1 (stereo partly drawn),5.21,5.37,6.09,
CCOC(=O)[C@@H](C)NP(=O)(OC[C@H]1O[C@@H](c2cnc3c(N)ncnn23)[C@](C)(F)[C@@H]1O)Oc1ccccc1 (stereo partly drawn),4.58,4.83,5.24,half-life at 2 µM [4]: 11.4 h; half-life at 2 µM [5]: 5.27 h; half-life at 2 µM [6]: > 13.2 h; half-life at 2 µM [7]: 3.2 h; hepatic extraction ratio at 2 µM [8]: 0.28; hepatic extraction ratio at 2 µM [9]: 0.84
C[C@@]1(F)[C@H](O)[C@@H](COP(=O)(O)OP(=O)(O)OP(=O)(O)O)O[C@H]1c1ccc2c(N)ncnn12,< 4.05,,,pIC50 [10]: 7.34; fold change (FC) [11]: 2.8
CCOC(=O)[C@H](Cc1ccccc1)NP(=O)(OC[C@H]1O[C@@H](c2cnc3c(N)ncnn23)[C@](C)(F)[C@@H]1O)Oc1ccccc1 (stereo partly drawn),5.66,5.77,,
CCOC(=O)C1(NP(=O)(OC[C@H]2O[C@@H](c3cnc4c(N)ncnn34)[C@](C)(F)[C@@H]2O)Oc2ccccc2)CCC1 (stereo partly drawn),6.18,6.48,6.85,half-life at 2 µM [4]: 11.1 h; half-life at 2 µM [5]: 7 h; half-life at 2 µM [6]: 2.92 h; half-life at 2 µM [7]: 1.17 h; hepatic extraction ratio at 2 µM [8]: 0.88; hepatic extraction ratio at 2 µM [9]: 0.91
CCOC(=O)CC[C@H](NP(=O)(OC[C@H]1O[C@@H](c2cnc3c(N)ncnn23)[C@](C)(F)[C@@H]1O)Oc1ccccc1)C(=O)OCC (stereo partly drawn),5.47,5.92,6.08,
CCOC(=O)[C@H](CCCCNC(C)=O)NP(=O)(OC[C@H]1O[C@@H](c2cnc3c(N)ncnn23)[C@](C)(F)[C@@H]1O)Oc1ccccc1 (stereo partly drawn),< 4.06,4.22,4.06,
CCOC(=O)C1(NP(=O)(OC[C@H]2O[C@@H](c3cnc4c(N)ncnn34)[C@](C)(F)[C@@H]2O)Oc2ccccc2)CCCC1 (stereo partly drawn),5.70,6.00,6.42,
CC[C@H](C)OC(=O)[C@@H](C)NP(=O)(OC[C@H]1O[C@@H](c2cnc3c(N)ncnn23)[C@](C)(F)[C@@H]1O)Oc1ccccc1 (stereo partly drawn),5.14,5.10,5.68,

Structure (SMILES),pEC50 [1],pEC50 [2],pEC50 [3],other results
CC(C)OC(=O)C1(NP(=O)(OC[C@H]2O[C@@H](c3cnc4c(N)ncnn34)[C@](C)(F)[C@@H]2O)Oc2ccccc2)CCCC1 (stereo partly drawn),4.29,4.95,5.41,
CC(C)C[C@H](NP(=O)(OC[C@H]1O[C@@H](c2ccc3c(N)ncnn23)[C@](C)(F)[C@@H]1O)Oc1ccccc1)C(=O)OC(C)C (stereo partly drawn),6.16,6.13,6.23,
CCOC(=O)[C@@H](NP(=O)(OC[C@H]1O[C@@H](c2cnc3c(N)ncnn23)[C@](C)(F)[C@@H]1O)Oc1ccccc1)C(C)C (stereo partly drawn),4.42,4.45,4.95,
CCOC(=O)[C@@H](NP(=O)(OC[C@H]1O[C@@H](c2cnc3c(N)ncnn23)[C@](C)(F)[C@@H]1O)Oc1ccccc1)C(C)(C)C (stereo partly drawn),< 4.06,< 4.06,< 4.06,
CC(C)OC(=O)[C@@H](C)NP(=O)(OC[C@H]1O[C@@H](c2cnc3c(N)ncnn23)[C@](C)(F)[C@@H]1O)Oc1ccccc1 (stereo partly drawn),< 4.06,< 4.06,4.24,half-life at 2 µM [4]: 6.33 h; half-life at 2 µM [5]: 11.2 h; half-life at 2 µM [6]: > 13.2 h; half-life at 2 µM [7]: 6.92 h; hepatic extraction ratio at 2 µM [8]: 0.17; hepatic extraction ratio at 2 µM [9]: 0.85
CC(C)(C)COC(=O)C1(NP(=O)(OC[C@H]2O[C@@H](c3cnc4c(N)ncnn34)[C@](C)(F)[C@@H]2O)Oc2ccccc2)CCC1 (stereo partly drawn),< 4.06,4.14,4.11,
CCC[C@H](NP(=O)(OC[C@H]1O[C@@H](c2cnc3c(N)ncnn23)[C@](C)(F)[C@@H]1O)Oc1ccccc1)C(=O)OCC (stereo partly drawn),6.19,6.41,6.57,
CCOC(=O)C(C)(C)NP(=O)(OC[C@H]1O[C@@H](c2cnc3c(N)ncnn23)[C@](C)(F)[C@@H]1O)Oc1ccccc1 (stereo partly drawn),6.10,6.23,6.82,half-life at 2 µM [4]: 7.68 h; half-life at 2 µM [5]: 8.3 h; half-life at 2 µM [6]: 2.15 h; half-life at 2 µM [7]: 1.67 h; hepatic extraction ratio at 2 µM [8]: 0.62; hepatic extraction ratio at 2 µM [9]: 0.83
CC[C@H](NP(=O)(OC[C@H]1O[C@@H](c2cnc3c(N)ncnn23)[C@](C)(F)[C@@H]1O)Oc1ccccc1)C(=O)OC(C)C (stereo partly drawn),5.25,5.59,5.70,
CC[C@H](C)OC(=O)C(C)(C)NP(=O)(OC[C@H]1O[C@@H](c2cnc3c(N)ncnn23)[C@](C)(F)[C@@H]1O)Oc1ccccc1 (stereo partly drawn),< 4.06,4.44,5.44,
CC(C)(C)COC(=O)C(C)(C)NP(=O)(OC[C@H]1O[C@@H](c2cnc3c(N)ncnn23)[C@](C)(F)[C@@H]1O)Oc1ccccc1 (stereo partly drawn),4.69,5.21,5.37,
CCOC(=O)[C@H](CCCCN)NP(=O)(OC[C@H]1O[C@@H](c2cnc3c(N)ncnn23)[C@](C)(F)[C@@H]1O)Oc1ccccc1 (stereo partly drawn),< 4.06,< 4.06,4.20,
CC(C)OC(=O)C1(NP(=O)(OC[C@H]2O[C@@H](c3cnc4c(N)ncnn34)[C@](C)(F)[C@@H]2O)Oc2ccccc2)CCOCC1 (stereo partly drawn),4.54,4.84,5.15,
CC(C)OC(=O)[C@@H](NP(=O)(OC[C@H]1O[C@@H](c2cnc3c(N)ncnn23)[C@](C)(F)[C@@H]1O)Oc1ccccc1)C(C)C (stereo partly drawn),< 4.06,< 4.06,< 4.06,
CC[C@@H](C)OC(=O)[C@@H](C)NP(=O)(OC[C@H]1O[C@@H](c2cnc3c(N)ncnn23)[C@](C)(F)[C@@H]1O)Oc1ccccc1 (stereo partly drawn),< 4.06,< 4.06,< 4.06,
CC[C@@H](C)OC(=O)[C@H](C)NP(=O)(OC[C@H]1O[C@@H](c2cnc3c(N)ncnn23)[C@](C)(F)[C@@H]1O)Oc1ccccc1 (stereo partly drawn),6.25,6.28,6.43,
